From the EternaBench riboswitch data

Test system: MS2 coat protein
Test: apparent Kd, MS2 coat protein; higher = weaker binding; RNA-MaP array; FMN 200 µM where present
Method in brief: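 SNAP-549-labelled MS2 coat protein, doubled from 0.7 or 1.5 nM to 3 µM, was titrated over designs transcribed by stalled E. coli RNA polymerase on Illumina sequencing-chip clusters. Titrations were run without and then with constant ligand in 100 mM Tris-HCl pH 7.5, 80 mM KCl, 4 mM MgCl2, BSA, DTT, yeast tRNA and Tween-20. The apparent Kd is the median of filtered per-cluster fits to green signal normalised to red-channel RNA signal and control-cluster median Fmax.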

[1] = designed as: OFF switch for flavin mononucleotide, no ligand
[2] = ligand present: flavin mononucleotide, designed as: OFF switch for flavin mononucleotide
[3] = designed as: ON switch for flavin mononucleotide, no ligand
[4] = ligand present: flavin mononucleotide, designed as: ON switch for flavin mononucleotide

| Sequence | apparent Kd [1] [nM] | apparent Kd [2] [nM] | apparent Kd [3] [nM] | apparent Kd [4] [nM] |
| --- | --- | --- | --- | --- |
| ACUAGAUGAGGAUAUGCAUGUUUUCGUGUUCUUCUAGAUUAACAUGAGGAUCACCCAUGUAGAAGGCGUCAUAU | 48.4 | 134 | – | – |
| CCUCGACAUGAGGAUCACCCAUGUAAGGAUAUGUUGACGAGCCAGAAAUGGCUGGUCAACAGAAGGUAUAUGUA | 31.9 | 121 | – | – |
| AAGACGUGGGAAGGAUAUCUGGAAUAUCGGUCGAGAGAAGGUCCCUCGACAUGAGGAUCACCCAUGUAACACGGUCUACCGUGG | – | – | 472 | 280 |
| GCUUCCGCAUGAGGAUAUUGUUAAGGGACGGGACCUCAUGACCCACAUGAGGAUCACCCAUGUGGCGAGAAGGCGUGUAGAGCG | 10.1 | 32.7 | – | – |
| UGUCCAUAGCAGAAGGCUAGAAAACAUGAGGAUCACCCAUGUCAAAAGACUAGAGGAUAUGCUAUGGACUAAGAGCGAAAGCUC | 3.97 | 3.81 | – | – |
| AUGCUAUACGAAGGAUAUGGUUACAUGAGGAUCACCCAUGUUAUGAUUGGUUACUUGUUUAGUUUCCAGAAGGUCGUAUAUUUA | 51 | 235 | – | – |
| AUAAUGUAAGGAUAUCAGUCGUAAUUAAUUUAAUUAUCGACUGAGAAGGUACAUGAGGAUCACCCAUGUGGUCA | 916 | 102 | – | – |
| UCUUUACUGGUCAGGAUAUACAUUCGCUACUCUUUGUAGAAGGGACAUGAGGAUCACCCAUGUACUUUACAUUC | 17.9 | 18 | – | – |
| AUUGUUUAUGUAGGAUAUGCGAGGCGAGCCUAAGCAGAAGGACAUGAGGAUCACCCAUGUAUUGCGGUCUGCGUUCAGAUCGCU | 30.5 | 127 | – | – |
| CAGCGAAAGUAGAAGGUAUUAAUUAAAUUUAAAUAAGGAUAUACAUGAGGAUCACCCAUGUCCUUCAGCUGGAUAUAUAUUAAU | 39.1 | 29.1 | – | – |
| GGGCCCGGAGGAUAUACAUGAGGAUCACCCAUGUAGGGCCCGGGUAUUCCCGGGCCCUGUAGAAGGCCGGGUUU | 14.3 | 18.8 | – | – |
| GGAUGAGCAAUAGGAUAUGCUGGGAUUGAAUGGGUAGAAGGAUUUCUAGUGGGAAAGACAUGAGGAUCACCCAUGUCGCGGCCC | – | – | 23.8 | 25.3 |
| GUGGCCCAGGCACAGGAUAUGUUUCUCGUAACAUGAGGAUCACCCAUGUGCCUAUGAGAUUGUUUGCAGAAGGGUGCACGCCACG | – | – | 449 | 24 |
| CGCGAACAGGCUAACAUGAGGAUCACCCAUGUGGACUCAUGGUAGGAUAUCGGGAAGGAGGAAACCGAGAAGGGCCGGUGAGCC | – | – | 498 | 359 |
| AACGUGUGAGGAUAUGCACGAGUGACAGGGAGGCUGUCACAGCAGAAGGUACAUGAGGAUCACCCAUGUGAAAU | 24.9 | 20.6 | – | – |
| ACUGACAUGAGGAUCACCCAUGUCUUGGAUAGGCCAAAUUCACAGGAUAUGCAUGAGGAAAGAGUGCAGAAGGGUGAUGCAAUG | – | – | 43.6 | 23.9 |
| CAGUACUGAGGAUAUACAUGAGGAUCACCCAUGUGUCUAAGGUAGGAUACUACCAUUAGUAGAAGGCAGUACUG | 12.4 | 18.1 | – | – |
| AGCUAGUCAGGAUAUACGCGAACGAACGAAGCAGUGAAGGGACAUGAGGAUCACCCAUGUAGAAGGGACUAGCA | 27.1 | 53.7 | – | – |
| ACAUGAGGAUCACCCAUGUUAUCAGGGACUUCAAUUAUUUCUAGAAGGCUGUUUACUUGUUAGUCAGAGGAUAUAGAAUUAAAU | 14.5 | 15.9 | – | – |
| AUAAAGUCAGGAUAUGUAAGAAUAACGAAAGUUAUAAAGAAACAGAAGGGACAUGAGGAUCACCCAUGUAAAAU | 29.6 | 30.5 | – | – |
| GACACUAUGUUUGUCAGAUAGAGAGAGGAUAUGGCUCAUGUGACAUGAGGAUCACCCAUGUAUAAUCAGAAGGCUCGAGUACGA | – | – | 45.9 | 16.3 |
| CCCUCAACAUGAGGAUCACCCAUGUAGGAUAUCGCUAUUGUAAUCAUGAAACAUGAUUACAAUAGCGAGAAGGACAUAUGUUUU | 25.9 | 127 | – | – |
| UUAUUGUGAGGAUAUCCAAUAUAUGACAUGAGGAUCACCCAUGUUUCCACUCGUACCUCCGGAGAAGGCACAGUUU | 31.2 | 24.1 | – | – |
| CAGUGUAGUUAGGAUAUCGGGUCGGUUGGGCGCUGAGAAGGAACUACAUGAGGAUCACCCAUGUGGGCUCUUCU | 19.5 | 37.1 | – | – |

| Sequence | apparent Kd [1] [nM] | apparent Kd [2] [nM] | apparent Kd [3] [nM] | apparent Kd [4] [nM] |
| --- | --- | --- | --- | --- |
| AUCCACCGCACGGACACGUCGAGUCAGGAUAUACAUGAGGAUCACCCAUGUGAAGGCCGGCUCAUGUAGAAGGGACAGGCGUUG | 10.4 | 22.5 | – | – |
| UUAUUAAGUGUGAGGAUAUGCUGGUCCUUGGAUCAGCAGAAGGCACAUGAGGAUCACCCAUGUACUUUAUUUUA | 15.4 | 62.2 | – | – |
| GCCAUCGCAUGAGGAUAUGCUCCGGUUUCCGGAGCAGAAGGCAUGUGAUAACACAUGAGGAUCACCCAUGUAGUUAAGAUGGCA | – | – | 5.51 | 4.62 |
| AUAUAUAAUAAGAAGGUGCCAGCGAGAGCUGCACAUGAGGAUCACCCAUGUUGUCGGUGACGACGCAAGGAUAUUAUUAUAUAU | – | – | 56.8 | 18.5 |
| CGUGUCAUCGAGAAGGCCUCAACAUGAGGAUCACCCAUGUUGUAAUAUGGGAGGAUAUCGAUGAUACAGCUACGUUUCGUAGCG | – | – | 19.1 | 6.07 |
| AAAAAACAUGAGGAUCACCCAUGUGAGGAUAUCAAAUAAAGGCACAUGAGAAGGCAUAUGAGAAGGCACAUGAA | 99.3 | 156 | – | – |
| UCUCAGUCAGGAUAUCGUUAAUUUAAUUGUUUGUAUUAGUUCGAGAAGGGACAUGAGGAUCACCCAUGUACUCA | 34 | 94.6 | – | – |
| UGUUGAUAGCAGAAGGACAUGAGGAUCACCCAUGUAUGGAUACAAAUUUAUGUAGGAUAUGCUAUUAACUAAGAGUGAGCGUUC | 9.46 | 42.5 | – | – |
| GUGUACAGAGGAUAUACACGAGUAGUUACGAAAGUAACUAUACAUGAGGAUCACCCAUGUAGAAGGCUGUACAC | 19.1 | 30.5 | – | – |
| UGUCGGAGCAGAGGAUAUUACAUGAGGAUCACCCAUGUAUAAAGAUCAAGCUGGAAACAGCAAUGUAAGAAGGCUGCUCCGACA | 60.4 | 418 | – | – |
| ACUCAGUCAGGAUAUCGUUAAUUUAAUUGUUUGUAUUAGUUCGAGAAGGGACAUGAGGAUCACCCAUGUACUCA | 31.7 | 87.4 | – | – |
| AUCAGCUCGUCAGGAUAUACGUCACUGCGUCAGCAGUGUGGUAAGAUCACAUGAGGAUCACCCAUGUAGAAGGGACGACCUGAU | 13.8 | 278 | – | – |
| CCGCAAAAGCAGGAUAUCGUAUCGGAAACGAUACGAGAAGGGUUUACAUGAGGAUCACCCAUGUUCCUUAGCGG | 29.1 | 38 | – | – |
| GCUAUUGAUGUAGGAUAUGAUAUAGAAACUAUGUCAGAAGGACAUGAGGAUCACCCAUGUCAAUGGAUGGAGAGAAGAGAUGGC | 28 | 30.7 | – | – |
| UGUAUGGACAGAGGAUAUACGGCUAGGAGAUACUAGCUACUAUUCCUCACAUGAGGAUCACCCAUGUAGAAGGCUGUCCAUACU | 18 | 145 | – | – |
| AAUUAUUUACAGAAGGAGUUAAAAGGAGUAUUACUAGGAUAUGUUCACAUGAGGAUCACCCAUGUCAUAUUGGGAUUUAUUUUU | 22.5 | 22.6 | – | – |
| GUAGCAUACCGAGGAUAUUCAUACAAUAAAUAAACAUGAGGAUCACCCAUGUGGCGAAAGCCUAGGGAGAAGGCGGAAUGCUAC | – | – | 154 | 21.8 |
| CCUGGAGGAAAACAGACGAAGUGGCCAGAAGGUGAAUGCCACAUGAGGAUCACCCAUGUUUCGAUCAAGGAUAUGGUUUCUCAC | – | – | 329 | 161 |
| GUUCUUCCUGUGAGGAUAUCCAUGUGUCGGUUUGUGGAGAAGGUACAUGAGGAUCACCCAUGUCACCCGCGUUA | 14.7 | 17.7 | – | – |
| GGGCCCGGAGGAUAUACAUGAGGAUCACCCAUGUGCCGGGCCCAACGGGCCCGGCUGUGUAGAAGGCCGGGCCC | 13.3 | 12.5 | – | – |
| AAAUAAAACGAUCGGCGAUCCAAACAUGAGGAUCACCCAUGUAGAAGGCACUCUACAUAGUAGAGUGAGGAUAUACGAGAUCGA | 22.1 | 584 | – | – |
| AUACAUGAGGAUCACCCAUGUUACUGGGUCUUAAUAGAACGUAGAAGGAUGAUAUUAUAAAUAACAUAGGAUAUACAAUAUUGU | 132 | 64.2 | – | – |
| AAGAAGUCAGGAUAUCCAGCUCGUCACUUGCGUGAUGAGUUGGAGAAGGGACAUGAGGAUCACCCAUGUAAAGA | 56.1 | 49.3 | – | – |
| GAUUUAGAGCAGGAUAUCAUAGAAAUGUAUGAAUGAGAAGGGCUCACAUGAGGAUCACCCAUGUGGUCCUAGAU | 25.4 | 240 | – | – |
